Our source for the SI, CC50 and IC50 values is ChEMBL document CHEMBL1133473, “Synthesis and antiviral activity of 4-benzyl pyridinone derivatives as potent and selective non-nucleoside human immunodeficiency virus type 1 reverse transcriptase inhibitors” (J Med Chem, 2000).

By CC50 is commonly meant the concentration at which the toxic effect on the cells reaches its halfway point. A lower CC50 goes with harm at low concentration. What is called IC50 is the concentration at which inhibition is half-maximal.

Test [1] concerns Human immunodeficiency virus 1. The test can be described thus: Selectivity index is the ratio of CC50 to IC50. The test is classed as functional.
The subject of test [2] is CEM-SS. In words: Tested for cytotoxic concentration on HIV-I Lai wild type in CEM-SS cell line. It counts as functional. As to conditions: Homo sapiens. Put shortly: (§1)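 CEM-SS cells, uninfected, cultured 5 days with compound. Compounds were taken from a DMSO solution at 10^-2 M (10^-3 M or lower if insoluble), diluted 1:100 in medium, then serially diluted in medium.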

Test [3] has as its system CEM-SS. In words: Tested for inhibitory concentration on HIV-I Lai wild type in CEM-SS cell line. It counts as functional, cell-based. As to conditions: Homo sapiens. The essentials: (§2)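 CEM-SS lymphocytic cells infected with 100 TCID50 of HIV-1 LAI, or of the nevirapine-resistant N119 strain carrying an RT codon 181 mutation. Virus adsorbed 30 min, unbound virus removed by two washes, then cells cultured 5 days with serial compound dilutions. Read-out: RT activity of particles released into the supernatant. IC50 from a computer median effect plot of dose-effect data.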

Test [4] deals with MT4. In words: Cytotoxicity against MT-4 cells infected with HIV-1 IIIB strain. The test is classed as functional. The note with it: Homo sapiens.
In test [5] the target is Human immunodeficiency virus type 1 reverse transcriptase (Human immunodeficiency virus 1, UniProt Q72547). In words: Tested for inhibitory concentration on HIV-1 Reverse transcriptase in the presence of poly(c)-oligo-(dG). The essentials:
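Recombinant HIV-1 RT purified from yeast, 20-50 nM. Reaction at 37 °C for 10 min in 50 mM Tris-HCl pH 8.0, 5 mM MgCl2, 4 mM DTT, 80 mM KCl, BSA, 0.48 A260 units/mL poly(C)-oligo(dG) (5:1), 2 µM dGTP plus [3H]dGTP. Stopped with cold 10% TCA plus 0.1 M pyrophosphate; precipitates filtered, scintillation counted. Compounds dissolved in DMSO.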

Test [6] in a line: Inhibitory concentration against HIV-2 D 194. The test is classed as functional. The essentials: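 Cell-based antiviral assay against this HIV-2 isolate. Compounds were dissolved in DMSO as 10^-2 M stocks, or 10^-3 M or lower when insoluble, diluted 1% in culture medium, then serially diluted in medium. Virus production was read as reverse transcriptase activity of particles released into the culture supernatant. IC50 was taken from a median-effect plot of the dose-effect data.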

Test [7] relates to Human immunodeficiency virus 1. In words: Inhibitory concentration against HIV-1 Bal/Mono. The test is classed as functional, organism-based. The essentials: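 Macrophage-tropic HIV-1 Bal in monocyte-derived macrophages kept serum-free in AIM V medium with 100 U/mL GM-CSF. Virus output measured as supernatant particle-associated RT activity.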
Test [8] in a line: Cytotoxicity against PBMC cells infected with HIV-2 D 194. It counts as functional. As to conditions: Human immunodeficiency virus 2, PBMC.
In test [9] the test system is Human immunodeficiency virus 1. In words: Tested for cytotoxic concentration on HIV-I nevirapine resistant strain. It counts as functional. Put shortly: as §1
Test [10] has as its system Human immunodeficiency virus 1. In words: Inhibitory concentration against HIV-1 AZTres. It counts as functional, organism-based. The essentials: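 AZT-resistant HIV-1 isolate A018 G910-6 tested in cell culture; virus production measured as RT activity of particles released into the culture supernatant.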
Test [11] deals with MT4. The test can be described thus: Cytotoxicity against MT-4 cells infected with HIV-1 AZTres. It counts as functional. The note with it: Homo sapiens.
The test system of test [12] is Human immunodeficiency virus 1. In words: Selectivity index is the ratio of CC50 to IC50 against HIV-1 nevirapine resistant strain. The test is classed as functional.
For test [13], the system named is Human immunodeficiency virus 1. The test can be described thus: Inhibitory concentration against HIV-1 IIIB strain. The test is classed as functional, organism-based. Put shortly:
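MT4 cells infected with HIV-1 IIIB; antiviral effect read as protection from virus-induced cytopathogenicity by MTT. Compounds taken from DMSO stock, diluted in culture medium.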

Test [14] relates to Human immunodeficiency virus 1. In words: Tested for inhibitory concentration on HIV-I nevirapine resistant strain. It counts as functional, organism-based. Put shortly:
as §2

The nature of test [15]: Cytotoxicity against Macrophages infected with HIV-1 Bal/Mono. It counts as functional. As to conditions: Human immunodeficiency virus 1.
The nature of test [16]: Cytotoxicity against PBMC cells infected with HIV-1 IIIB strain. The test is classed as functional. The note with it: Human immunodeficiency virus 1, PBMC.

Structures are written as SMILES. Where “and” joins values, the source holds several entries; their conditions need not be identical. Equal values may be shown once.

Regarding `CCc1c(C)nc(OC)c2c1C(c1cc(C)cc(C)c1)OC(O)(C(C)(C)C)N2` (stereo not drawn), in test [1], the SI was more than 2. Further, in [2], the CC50 is more than 10000 nM. In [3], this molecule gave an IC50 of 4200 nM.

In the case of `CCc1c(C)nc(O)c(NC(=O)C(C)(C)C)c1C(C)(O)c1cc(C)cc(C)c1` (stereo not drawn), in [1], the SI was more than 8. The CC50 in test [2] is more than 100000 nM. In [3], this molecule returned an IC50 of 12000 nM.

Turning to `CCc1c(C)[nH]c(=O)c(N(C)C)c1Cc1cc(C)cc(C)c1`, the CC50 in test [4], in [8], in [9], in test [11], in test [2] and in test [15] was more than 1000 nM throughout. Also, in test [16], the CC50 was more than 1000 nM. In addition, the IC50 was 20 nM in test [5]; more than 1000 nM in test [6]; 0.004 nM in [7]; 0.2 nM in [10]; 2.4 nM and 0.58 nM in test [13]; 40 nM in test [14]. In [3], half-maximal inhibition (IC50) was put at 0.2 nM. The SI in test [1] is reported as more than 5000; in test [12], more than 25.

Turning to `Cc1cc(C)cc(Sc2c(C)cnc(O)c2NC=O)c1`, the SI in [1] is more than 15. Half-maximal inhibition in [3] (IC50) was put at 6600 nM.

In the case of `Cc1c(Sc2ccccc2)n(COCc2ccccc2)c(=O)[nH]c1=O`, the IC50 in test [5] was 300 nM.

In the case of `CCOC(=O)Nc1c(O)nc(C)c(CC)c1Cc1cc(C)cc(C)c1`, the SI in test [1] was more than 21. In [2], this molecule had a CC50 of more than 10000 nM. This molecule gave an IC50 in test [3] of 460 nM.

Regarding `CCc1c(C)[nH]c(=O)c(NC)c1Cc1cc(C)cc(C)c1`, the CC50 in [4], in [8], in test [9], in [11], in [2] and in test [15] was more than 10000 nM throughout. In addition, in [16], the CC50 was more than 10000 nM. Further, the IC50 was more than 10000 nM in test [6]; 720 nM in test [7]; 76 nM in [10]; 1700 nM in test [14]; 30 nM in test [3]. Also, the SI in test [1] was more than 333; in test [12], >5.5 and >10.

`CC(C)=CCN1Cc2cc(Cl)cc3[nH]c(=S)n(c23)C[C@@H]1C`: the CC50 in test [9] is more than 10000 nM. In test [14], this molecule had an IC50 of more than 10000 nM.

As to `CCc1c(C)nc(O)c(NC(=O)CN)c1Cc1cc(C)cc(C)c1`, in test [1], the SI is listed as more than 5555. This molecule also gave a CC50 in test [2] of more than 100000 nM. In [3], half-maximal inhibition (IC50) required 18 nM.

Take `CCc1c(C)nc(O)c(N)c1Cc1ccccc1`: the SI in test [1] was more than 136. The same molecule registered a CC50 in test [2] of more than 100000 nM. Moreover, the IC50 in test [3] came out at 730 nM.

Consider `CCc1c(C)nc(O)c(NC(=O)CNC(=O)OC(C)(C)C)c1Cc1cc(C)cc(C)c1`, for which, in [1], the SI is listed as 12. The molecule also returned a CC50 in [2] of 86000 nM. The same molecule had an IC50 in [3] of 6700 nM.

As for `CCC(=O)Nc1c(Cc2cc(C)cc(C)c2)c(CC)c(C)[nH]c1=O`, the SI in test [1] is more than 2. This molecule also registered a CC50 in test [2] of more than 10000 nM. In test [3], this molecule displayed an IC50 of 4600 nM.

As for `CCc1c(C)nc(O)c([N+](=O)[O-])c1Sc1cc(C)cc(C)c1`, the IC50 in test [14] was 260 nM.

Consider `CCc1cc(NC(=O)C(C)(C)C)c(OC)nc1C`, for which the CC50 in test [2] was more than 100000 nM. In [3], this molecule yielded an IC50 of more than 100000 nM.

Consider `CCc1cc(NCc2cc(C)c(C)cc2OC)c(O)nc1C`, for which inhibition in test [3] was half-maximal at 8 nM (IC50).

Take `CCC(=O)Nc1c(O)ncc(C)c1Sc1cc(C)cc(C)c1`: the SI in test [1] is recorded as more than 2. In test [3], this molecule came in with an IC50 of 41400 nM.

As to `CCc1c(C)nc(O)c(N)c1C(=O)c1cc(C)cc(C)c1`, the CC50 in [4], in test [8], in test [9], in test [11], in [2] and in test [15] was more than 10000 nM each time. The same molecule returned a CC50 in test [16] of more than 10000 nM. Besides, the IC50 in [5] is 100 nM; in test [6] it was more than 10000 nM; in [7], 17 nM; in [10], 25 nM; in test [13], 85 nM and 20 nM; in test [14], 1300 nM. This molecule gave an IC50 in [3] of 6 nM. For the same molecule, the SI is listed as more than 1666 in test [1] and more than 7 in test [12].
